Measured values taken from ChEMBL document CHEMBL1135970, “Identification of a pharmacophore for thrombopoietic activity of small, non-peptidyl molecules. 1. Discovery and optimization of salicylaldehyde thiosemicarbazone thrombopoietin mimics” (J Med Chem, 2002).

What was measured:
Homo sapiens = species: Homo sapiens; assay: Thrombopoietin efficacy in human bone marrow cultures was reported; type: functional
[1] = Compound was evaluated for the expression of luciferase activity in BAF3/TPO-Rluc cell line; type: functional, cell-based; settings: Homo sapiens, BAF-3/TPO-Rluc
In short: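 BAF3/TPO-Rluc cells at (1 × 10⁵)/mL, starved of IL-3 overnight, in growth medium with 0.5% v/v FBS and 30 µM ZnCl₂. Incubated with compound (0.32% DMSO final) or rhuTPO for 3 h at 37 °C, 5% CO₂. Luciferase activity read on a luminometer; each point is the mean of triplicate assays.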

SMILES | TPO(max) (Homo sapiens) [%] | EC50 [1] [nM]
Cc1ccc(-c2cccc(/C=N/N=C(\S)Nc3cccc(C(=O)O)c3)c2O)cc1C | 90 | –
O=S(=O)(O)c1ccc(N/C(S)=N/N=C/c2cc(Cl)cc(Cl)c2O)cc1 | 29 | 260
O=C(O)c1ccc(N/C(S)=N/N=C/c2cccc(-c3cccc(C(F)(F)F)c3)c2O)cc1 | 100 | –
Cc1ccc(-n2[nH]c(C)c(/N=N/c3c(O)cc(S(=O)(=O)O)c4ccccc34)c2=O)cc1C | 100 | 40
O=C(O)c1ccc(N/C(S)=N/N=C/c2cc(Cl)cc(Cl)c2O)cc1 | 30 | 350
Cc1cc(Cl)ccc1/N=C(\S)N/N=C/c1cc(Cl)cc(Cl)c1O | 30 | 5600
